According to ChEMBL document CHEMBL4145448, “Broad activity of diphenyleneiodonium analogues against Mycobacterium tuberculosis, malaria parasites and bacterial pathogens” (Eur J Med Chem, 2018):

Key:
[1] = Selectivity index, ratio of CC50 for human HepG2 cells in presence of 1% FBS to MIC for vancomycin-intermediate Staphylococcus aureus ATCC 700698; type: toxicity; details: read-out: Selectivity Index
Procedure, shortened: (§1)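 Selectivity index is CC50 (1% FBS) divided by MIC. […] They then got compound at 300 to 0.14 µM (3-fold steps) for 24 h at 37 °C, 5% CO2. Resazurin (10 µM, 2 h) was read at ex/em 560/590 in duplicate wells. For MIC, CLSI broth microdilution was run in CaMHB with ~10^6 cfu/mL inoculum and 0–128 µM compound.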

[2] = Selectivity index, ratio of CC50 for human HepG2 cells in presence of 1% FBS to MIC for Klebsiella pneumoniae isolate 224-11-C; type: toxicity; details: read-out: Selectivity Index
[3] = Selectivity index, ratio of CC50 for human HepG2 cells in presence of 1% FBS to MIC for Acinetobacter baumannii ATCC 17978; type: toxicity; details: read-out: Selectivity Index
[4] = Selectivity index, ratio of CC50 for human HepG2 cells in presence of 1% FBS to MIC for vancomycin-resistant Enterococcus faecium ATCC 700221; type: toxicity; details: read-out: Selectivity Index; procedure, shortened: as §1
Escherichia coli = test: Antibacterial activity against Escherichia coli N4149 after 18 hrs by broth microdilution method; type: functional; details: N4149, 18 h
Procedure, shortened: (§2)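 Broth microdilution per CLSI in cation-adjusted Mueller-Hinton broth. 100 µL inoculum (~10^6 cfu/mL in CaMHB) mixed with 100 µL CaMHB containing compound, 0 to 128 µM. Incubated 18 h at 37 °C. MIC taken as the lowest concentration with no visible growth. Polymyxin B served as positive control. Isolates were stored at -80 °C in tryptone soy broth with 20% glycerol.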

[5] = Selectivity index, ratio of CC50 for human HepG2 cells in presence of 1% FBS to MIC for Acinetobacter baumannii isolate 246-01-C; type: toxicity; details: read-out: Selectivity Index
Plasmodium knowlesi = test: Growth inhibition of Plasmodium knowlesi YH1 after 50 hrs by ethidium bromide staining based flow cytometry; type: functional, organism-based; details: YH1, 50 h
Procedure, shortened: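 P. knowlesi YH1 cultured in human O+ erythrocytes in RPMI-HEPES with 0.5% Albumax II under 1% O2/4% CO2. Ring-synchronised parasites set up at 1% parasitaemia and 1% haematocrit with compound. Cultured 50 h to late trophozoites of the next cycle. Stained 1 h with 10 µg/mL ethidium bromide and parasitaemia counted by flow cytometry.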

[6] = Selectivity index, ratio of CC50 for human HepG2 cells in presence of 1% FBS to MIC for Pseudomonas aeruginosa QLD PSA 1; type: toxicity; details: read-out: Selectivity Index; procedure, shortened: as §1
Pseudomonas aeruginosa [7] = test: Antibacterial activity against Pseudomonas aeruginosa isolate 18878B klon 1 after 18 hrs by broth microdilution method; type: functional; details: isolate 18878B klon 1, 18 h; procedure, shortened: as §2
Staphylococcus aureus [8] = test: Antibacterial activity against methicillin-resistant Staphylococcus aureus ATCC 43300 after 18 hrs by broth microdilution method; type: functional; details: ATCC 43300, 18 h; procedure, shortened: as §2
Klebsiella pneumoniae [9] = test: Antibacterial activity against Klebsiella pneumoniae isolate 224-11-C after 18 hrs by broth microdilution method; type: functional; procedure, shortened: as §2
Plasmodium falciparum = test: Growth inhibition of […] GFP-fused Plasmodium falciparum D10 after 90 hrs by ethidium bromide staining based flow cytometry; type: functional, organism-based; details: D10, 90 h
Procedure, shortened: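 Parasites cultured in human O+ erythrocytes in RPMI-HEPES pH 7.4 with hypoxanthine, NaHCO3, gentamicin and 0.5% Albumax II under 1% O2/4% CO2 at 37 °C. Synchronised to rings with heparin plus sorbitol. Set up at 1% parasitaemia and 1% haematocrit with 10x compound added. Cultured 90 h to next-cycle trophozoites. Stained with 10 µg/mL ethidium bromide for 1 h, washed, parasitaemia counted by flow cytometry with GFP gating.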

Enterococcus faecium = test: Antibacterial activity against vancomycin-resistant Enterococcus faecium ATCC 700221 after 18 hrs by broth microdilution method; type: functional; details: ATCC 700221, 18 h; procedure, shortened: as §2
[10] = Selectivity index, ratio of CC50 for human HepG2 cells in presence of 1% FBS to IC50 for Plasmodium knowlesi YH1; type: toxicity; details: read-out: Ratio IC50
[11] = Selectivity index, ratio of CC50 for human HepG2 cells in presence of 1% FBS to MIC for Acinetobacter baumannii ATCC 17978 col10; type: toxicity; details: read-out: Selectivity Index
[12] = Selectivity index, ratio of CC50 for human HepG2 cells in presence of 1% FBS to IC50 for drug-resistant GFP-fused Plasmodium falciparum D10; type: toxicity; details: read-out: Ratio IC50
[13] = Selectivity index, ratio of CC50 for human HepG2 cells in presence of 1% FBS to MIC for Escherichia coli N4149; type: toxicity; details: read-out: Selectivity Index
[14] = Selectivity index, ratio of CC50 for human HepG2 cells in presence of 1% FBS to MIC for Klebsiella pneumoniae isolate M320445; type: toxicity; details: read-out: Selectivity Index
Klebsiella pneumoniae [15] = test: Antibacterial activity against Klebsiella pneumoniae ATCC 13883 after 18 hrs by broth microdilution method; type: functional; details: ATCC 13883, 18 h; procedure, shortened: as §2
[16] = Selectivity index, ratio of CC50 for human HepG2 cells in presence of 1% FBS to MIC for Escherichia coli N11281; type: toxicity; details: read-out: Selectivity Index
[17] = Selectivity index, ratio of CC50 for human HepG2 cells in presence of 1% FBS to MIC for Pseudomonas aeruginosa ATCC 27853; type: toxicity; details: read-out: Selectivity Index; procedure, shortened: as §1
Staphylococcus aureus [18] = test: Antibacterial activity against vancomycin-resistant Staphylococcus aureus ATCC 700699 after 18 hrs by broth microdilution method; type: functional; details: ATCC 700699, 18 h; procedure, shortened: as §2
[19] = Selectivity index, ratio of CC50 for human HepG2 cells in presence of 1% FBS to MIC for Pseudomonas aeruginosa isolate 19147nm; type: toxicity; details: read-out: Selectivity Index; procedure, shortened: as §1
Pseudomonas aeruginosa [20] = test: Antibacterial activity against Pseudomonas aeruginosa QLD PSA 1 after 18 hrs by broth microdilution method; type: functional; details: QLD PSA 1, 18 h; procedure, shortened: as §2
Staphylococcus aureus [21] = test: Antibacterial activity against vancomycin-intermediate Staphylococcus aureus ATCC 700698 after 18 hrs by broth microdilution method; type: functional; details: ATCC 700698, 18 h; procedure, shortened: as §2
Acinetobacter baumannii = test: Antibacterial activity against Acinetobacter baumannii isolate 246-01-C after 18 hrs by broth microdilution method; type: functional; procedure, shortened: as §2
[22] = Selectivity index, ratio of CC50 for human HepG2 cells in presence of 1% FBS to MIC for Escherichia coli N2381; type: toxicity; details: read-out: Selectivity Index

Row | SMILES | selectivity ratio [1] | selectivity ratio [2] | selectivity ratio [3] | selectivity ratio [4] | MIC (Escherichia coli) | selectivity ratio [5] | selectivity ratio [6] | MIC (Pseudomonas aeruginosa [7]) | MIC (Staphylococcus aureus [8]) | MIC (Klebsiella pneumoniae [9]) | MIC (Enterococcus faecium) | selectivity ratio [11] | selectivity ratio [13] | selectivity ratio [14] | MIC (Klebsiella pneumoniae [15]) | selectivity ratio [16] | selectivity ratio [17] | MIC (Staphylococcus aureus [18]) | selectivity ratio [19] | MIC (Pseudomonas aeruginosa [20]) | other results
1 | Clc1cccc2c1-c1ccccc1[I+]2 | 0.29 | 0.08 | < 2.4 | < 2.4 | 0.54 µM | < 2.4 | 1.2 | < 0.27 µM | 1.1 µM | 8.6 µM | < 0.27 µM | < 2.4 | 1.2 | 0.08 | 4.3 µM | 0.31 | < 2.4 | 1.1 µM | < 2.4 | 0.54 µM | IC50 (Plasmodium knowlesi): 0.08 µM; IC50 (Plasmodium falciparum): 0.07 µM; selectivity ratio [10]: 8.5; selectivity ratio [12]: 8.9; MIC (Staphylococcus aureus [21]): 2.3 µM; MIC (Acinetobacter baumannii): < 0.27 µM; selectivity ratio [22]: 1.2
2 | Fc1cccc2c1-c1ccccc1[I+]2 | 2.1 | 0.51 | 8.2 | 8.2 | 1.1 µM | < 16 | 1 | < 0.28 µM | 2.2 µM | 9 µM | 0.56 µM | < 16 | 4.2 | 0.51 | 4.5 µM | 1 | 2.1 | 2.2 µM | < 16 | 4.5 µM | IC50 (Plasmodium knowlesi): 0.08 µM; IC50 (Plasmodium falciparum): 0.08 µM; selectivity ratio [10]: 59; selectivity ratio [12]: 61; MIC (Staphylococcus aureus [21]): 2.2 µM; MIC (Acinetobacter baumannii): < 0.28 µM; selectivity ratio [22]: 4.2
3 | N#Cc1ccc2c(c1)[I+]c1ccccc1-2 | 0.37 | > 0.05 | 0.75 | 1.5 | 71 µM | 0.19 | 0.37 | 4.4 µM | 4.4 µM | > 71 µM | 2.2 µM | 1.5 | 0.05 | 0.09 | 18 µM | 0.05 | 0.09 | 8.8 µM | 1.5 | 8.8 µM | MIC (Staphylococcus aureus [21]): 8.8 µM; MIC (Acinetobacter baumannii): 18 µM; selectivity ratio [22]: 0.05
4 | COc1ccc2c(c1)[I+]c1ccccc1-2 | 0.78 | > 0.11 | 0.39 | 1.6 | > 70 µM | 0.21 | 0.11 | 18 µM | 4.4 µM | > 70 µM | 4.4 µM | 3.1 | > 0.11 | 0.11 | > 70 µM | > 0.11 | > 0.11 | 8.7 µM | 0.81 | 70 µM | MIC (Staphylococcus aureus [21]): 8.7 µM; MIC (Acinetobacter baumannii): 35 µM; selectivity ratio [22]: 0.21
5 | Fc1ccc2c(c1)-c1ccccc1[I+]2 | 0.67 | 0.33 | 5.3 | 2.7 | 36 µM | 2.7 | 0.67 | 2.2 µM | 4.5 µM | 36 µM | 4.5 µM | 2 | 0.33 | 0.67 | 18 µM | 0.67 | 0.67 | 9.1 µM | 11 | 18 µM | MIC (Staphylococcus aureus [21]): 18 µM; MIC (Acinetobacter baumannii): 4.5 µM; selectivity ratio [22]: 0.67
6 | Cc1cccc2c1-c1ccccc1[I+]2 | 0.07 | > 0.04 | 2.3 | 1.2 | > 72 µM | 1.2 | 0.58 | 1.1 µM | 36 µM | > 72 µM | 2.3 µM | 4.6 | > 0.04 | 0.07 | 18 µM | 0.14 | 0.14 | 36 µM | 4.6 | 4.5 µM | MIC (Staphylococcus aureus [21]): 36 µM; MIC (Acinetobacter baumannii): 2.3 µM; selectivity ratio [22]: 0.14
